Experimental findings from ChEMBL document CHEMBL6127135, “Generation of BT-Amide, a Bone-Targeted Pyk2 Inhibitor, Effective via Oral Administration, for the Prevention of Glucocorticoid-Induced Bone Loss” (J Med Chem, 2024) are described below.

Active and inactive are the calls of the source. The rule behind the calls is not given here.

Data set [1] has as its target Protein-tyrosine kinase 2-beta (Homo sapiens, UniProt Q14289). In words: Inhibition of Pyk2 kinase (unknown origin) by bioluminescent ADP-Glo kinase assay. The method in brief: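 ADP-Glo luminescent read-out of ADP formation, run per kit instructions; inhibitors tested as 8-point half-log dilution series, 1 uM down to 0.316 nM. IC50 obtained by fitting dose–response curves with an [inhibitor] vs normalized response model; each compound tested at least 3 times.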
(In general: In ADP-Glo the light output rises with the ADP produced.)

The next data set relates to Mus musculus. The data set can be described thus: In vivo inhibition of Glucocorticoid-induced bone loss in C57BL/6 mouse assessed as prevention of bone loss by measuring increase in bone mineral density at 10 mg/kg/day, po treatment initiated 3 days prior to glucocorticoid challenge measured after 2 weeks. It is filed as functional, organism-based. Particulars: time 17.0 day. A digest of the protocol:
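Female C57BL/6 mice, 4 months old, randomized; oral gavage 10 mg/kg 5 times per week, starting 3 days before subcutaneous slow-release pellet (placebo or prednisolone 2.1 mg/kg/d). Total-body BMD (head and tail excluded) by DEXA after 2 weeks; analysis blinded. Two-way ANOVA with Tukey post hoc, N = 9–10.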

Data set [2] is described as follows: Toxicity in Glucocorticoid-induced C57BL/6 mouse bone loss model assessed as adverse effect by measuring mouse with skin lesions at 10 mg/kg/day, po treatment initiated 3 days prior to glucocorticoid challenge measured after 2 weeks. It is filed as organism-based. Particulars: in vivo, 408 h, time 17 day. The method in brief: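 Female C57BL/6 mice, 4 months old; oral gavage 10 mg/kg 5 times per week from 3 days before placebo or prednisolone (2.1 mg/kg/d) pellet implantation. Mice scored for development of skin lesions during the study.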

Data set [3] in a line: Toxicity in Glucocorticoid-induced C57BL/6 mouse bone loss model assessed as adverse effect at 10 mg/kg/day, po treatment initiated 3 days prior to glucocorticoid challenge measured after 2 weeks. It is filed as organism-based. The settings on record: in vivo, 408 h, time 17 day.
A short description of data set [4]: Toxicity in Glucocorticoid-induced C57BL/6 mouse bone loss model assessed as circulating organ toxicity in serum by measuring Albumin at 10 mg/kg/day, po treatment initiated 3 days prior to glucocorticoid challenge measured after 2 weeks. Particulars: in vivo, 408 h, time 17 day. It is filed as organism-based. A digest of the protocol: (§1)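 Same mouse regimen: 4-month-old female C57BL/6, gavage 10 mg/kg 5×/week, prednisolone 2.1 mg/kg/d or placebo pellets. At study end, blood collected after isoflurane sedation and euthanasia. 14-parameter Comprehensive Diagnostic Profile analyser panel on plasma. Untreated and vehicle mice served as controls. N = 9–10, mean ± SD.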

Data set [5] in a line: Toxicity in Glucocorticoid-induced C57BL/6 mouse bone loss model assessed as circulating organ toxicity in serum by measuring alkaline phosphatase at 10 mg/kg/day, po treatment initiated 3 days prior to glucocorticoid challenge measured after 2 weeks. It is filed as organism-based. Particulars: in vivo, 408 h, time 17 day. The method in brief: as §1
The nature of data set [6]: Toxicity in Glucocorticoid-induced C57BL/6 mouse bone loss model assessed as circulating organ toxicity in serum by measuring […] at 10 mg/kg/day, po treatment initiated 3 days prior to glucocorticoid challenge measured after 2 weeks. Format: organism-based. The settings on record: in vivo, 408 h, time 17 day. A digest of the protocol: as §1
The nature of data set [7]: Toxicity in Glucocorticoid-induced C57BL/6 mouse bone loss model assessed as circulating organ toxicity in serum by measuring amylase at 10 mg/kg/day, po treatment initiated 3 days prior to glucocorticoid challenge measured after 2 weeks. It is filed as organism-based. The settings on record: in vivo, 408 h, time 17 day. The method in brief: as §1
A short description of data set [8]: Toxicity in Glucocorticoid-induced C57BL/6 mouse bone loss model assessed as circulating organ toxicity in serum by measuring blood urea nitrogen at 10 mg/kg/day, po treatment initiated 3 days prior to glucocorticoid challenge measured after 2 weeks. It is filed as organism-based. The settings on record: in vivo, 408 h, time 17 day. The method in brief:
as §1

Data set [9] is described as follows: Toxicity in Glucocorticoid-induced C57BL/6 mouse bone loss model assessed as circulating organ toxicity in serum by measuring calcium at 10 mg/kg/day, po treatment initiated 3 days prior to glucocorticoid challenge measured after 2 weeks. Format: organism-based. The settings on record: in vivo, 408 h, time 17 day. A digest of the protocol: as §1
Data set [10] is described as follows: Toxicity in Glucocorticoid-induced C57BL/6 mouse bone loss model assessed as circulating organ toxicity in serum by measuring creatinine at 10 mg/kg/day, po treatment initiated 3 days prior to glucocorticoid challenge measured after 2 weeks. It is filed as organism-based. The settings on record: in vivo, 408 h, time 17 day. The method in brief: as §1
Data set [11] can be described thus: Toxicity in Glucocorticoid-induced C57BL/6 mouse bone loss model assessed as circulating organ toxicity in serum by measuring glucose at 10 mg/kg/day, po treatment initiated 3 days prior to glucocorticoid challenge measured after 2 weeks. It is filed as organism-based. Particulars: in vivo, 408 h, time 17 day. A digest of the protocol: as §1
Data set [12] is described as follows: Toxicity in Glucocorticoid-induced C57BL/6 mouse bone loss model assessed as circulating organ toxicity in serum by measuring potassium at 10 mg/kg/day, po treatment initiated 3 days prior to glucocorticoid challenge measured after 2 weeks. Format: organism-based. The settings on record: in vivo, 408 h, time 17 day. The method in brief:
as §1

Data set [13] in a line: Toxicity in Glucocorticoid-induced C57BL/6 mouse bone loss model assessed as circulating organ toxicity in serum by measuring sodium at 10 mg/kg/day, po treatment initiated 3 days prior to glucocorticoid challenge measured after 2 weeks. The settings on record: in vivo, 408 h, time 17 day. Format: organism-based. The method in brief: as §1
Data set [14] in a line: Toxicity in Glucocorticoid-induced C57BL/6 mouse bone loss model assessed as circulating organ toxicity in serum by measuring phosphorus at 10 mg/kg/day, po treatment initiated 3 days prior to glucocorticoid challenge measured after 2 weeks. Format: organism-based. Particulars: in vivo, 408 h, time 17 day. A digest of the protocol: as §1
A short description of data set [15]: Toxicity in Glucocorticoid-induced C57BL/6 mouse bone loss model assessed as circulating organ toxicity in serum by measuring total bilirubin at 10 mg/kg/day, po treatment initiated 3 days prior to glucocorticoid challenge measured after 2 weeks. It is filed as organism-based. Particulars: in vivo, 408 h, time 17 day. A digest of the protocol:
as §1

Data set [16] in a line: Toxicity in Glucocorticoid-induced C57BL/6 mouse bone loss model assessed as circulating organ toxicity in serum by measuring Total protein at 10 mg/kg/day, po treatment initiated 3 days prior to glucocorticoid challenge measured after 2 weeks. Format: organism-based. The settings on record: in vivo, 408 h, time 17 day. The method in brief:
as §1

Protein-tyrosine kinase 2-beta, sequence (Q14289 whole entry): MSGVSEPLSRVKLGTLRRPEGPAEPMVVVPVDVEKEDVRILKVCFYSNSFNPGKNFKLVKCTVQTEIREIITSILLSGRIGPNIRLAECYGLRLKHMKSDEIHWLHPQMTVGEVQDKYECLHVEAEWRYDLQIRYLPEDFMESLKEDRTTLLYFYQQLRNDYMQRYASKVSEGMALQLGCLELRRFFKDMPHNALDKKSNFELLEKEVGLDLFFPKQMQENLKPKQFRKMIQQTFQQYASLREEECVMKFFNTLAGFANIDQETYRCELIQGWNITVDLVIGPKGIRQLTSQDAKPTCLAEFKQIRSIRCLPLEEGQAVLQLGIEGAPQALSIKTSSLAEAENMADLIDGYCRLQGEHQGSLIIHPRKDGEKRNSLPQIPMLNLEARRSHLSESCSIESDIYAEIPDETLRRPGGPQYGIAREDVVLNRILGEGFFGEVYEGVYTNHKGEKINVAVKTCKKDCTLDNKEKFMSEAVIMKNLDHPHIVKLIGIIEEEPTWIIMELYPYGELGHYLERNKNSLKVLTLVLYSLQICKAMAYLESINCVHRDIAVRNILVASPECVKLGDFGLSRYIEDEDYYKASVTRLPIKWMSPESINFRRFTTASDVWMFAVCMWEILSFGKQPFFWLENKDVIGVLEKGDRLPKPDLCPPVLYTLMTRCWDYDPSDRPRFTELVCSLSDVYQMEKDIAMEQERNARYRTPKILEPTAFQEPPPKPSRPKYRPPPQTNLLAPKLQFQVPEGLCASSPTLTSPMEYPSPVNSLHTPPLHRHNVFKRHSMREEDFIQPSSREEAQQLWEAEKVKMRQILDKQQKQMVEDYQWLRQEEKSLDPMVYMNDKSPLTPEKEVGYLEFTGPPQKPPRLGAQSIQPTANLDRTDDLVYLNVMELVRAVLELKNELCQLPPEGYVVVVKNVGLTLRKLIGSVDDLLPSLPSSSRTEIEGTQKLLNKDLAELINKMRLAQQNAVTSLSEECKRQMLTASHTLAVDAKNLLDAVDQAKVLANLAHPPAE

By IC50 is commonly meant the concentration needed to halve the response being measured. Regarding `CNC(=O)c1ccccc1Nc1nc(Nc2ccc(N)cc2OC)ncc1Cl`, the half-inhibitory concentration (IC50) in data set [1] stood at 43.5 nM.

`CNC(=O)c1ccccc1Nc1nc(Nc2ccc(N3CCOCC3)cc2OC)ncc1Cl` came in with a concentration for half-maximal inhibition (IC50) in [1] of 16.9 nM. The outcome in the data set on Mus musculus was Active. The Activity in data set [2] was found to be 15%.

Take `CNC(=O)c1ccccc1Nc1nc(Nc2ccc(NC(=O)CCCCC(=O)NCCCC(O)(P(=O)(O)O)P(=O)(O)O)cc2OC)ncc1Cl`: the concentration for half-maximal inhibition (IC50) in [1] stood at 44.7 nM. In addition, the result with Mus musculus was Active. Also, the Activity result in data set [3], in [4], in data set [5], in [6], in [7] and in data set [8] was “Non-Toxic” each time. Also, the Activity result in [9], in [10], in data set [11], in [12], in [13] and in data set [14] was “Non-Toxic” in each case. In addition, the Activity result in data set [15] and in [16] was “Non-Toxic” each time.

As to `CNC(=O)c1ccccc1Nc1nc(Nc2ccc(N3CCC(O)CC3)cc2OC)ncc1Cl`, inhibition in [1] was half-maximal at 101 nM (IC50).

`CNC(=O)c1ccccc1Nc1nc(Nc2ccc(OC(=O)CCCCC(=O)NCCCC(O)(P(=O)(O)O)P(=O)(O)O)cc2OC)ncc1Cl`: the outcome in the data set on Mus musculus was inactive. Further, the Activity result in data set [2] is “Non-Toxic”.
